pIC50: −log10 of the molar value. Active and inactive are the calls of the source. The calls are words filed in the database; no cut-off is given here.
Legend:
[1] = test system: MDA-MB-231; experiment: Induction of apoptosis in human MDA-MB-231 cells assessed as reduction of cdc2 phosphorylation at Y15 regulatory site at 10 uM by Western blot analysis; type: functional, cell-based; conditions: TDE = time-dependent effect
How it was run: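 MDA-MB-231 cells were treated with 10 µM compound for 1, 3, 6, 12 and 24 h and lysed. Equal protein was resolved by 10% SDS–PAGE and immunoblotted for phospho-cdc2 (T161, Y15), cdc2 and cyclin B, with actin as loading standard and ECL detection.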

[2] = test system: MDA-MB-231; experiment: Drug uptake in human MDA-MB-231 cell cytoplasm at 10 uM after 1 hr using propidium iodide staining by two-photon confocal microscopy; type: ADME, cell-based; conditions: mda-mb-231, 1 h
How it was run: (§1)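 Cells (5 × 10^5) were treated with 10 µM compound for 1 h, PBS-washed and fixed in 4% formaldehyde. Nuclei were stained with propidium iodide for 5 min before mounting. Imaging used two-photon confocal microscopy, 63× oil, excitation 720 nm, emission 480–520 nm, with DIC for morphology.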

[3] = test system: MCF7; experiment: Drug uptake in human MCF7 cell cytoplasm at 10 uM after 1 hr using propidium iodide staining by two-photon confocal microscopy; type: ADME, cell-based; conditions: mcf7, 1 h; how it was run: as §1
[4] = test system: MDA-MB-231; experiment: Drug uptake in human MDA-MB-231 cell cytoplasm at 10 uM after 3 to 24 hrs using propidium iodide staining by two-photon confocal microscopy; type: ADME, cell-based; conditions: mda-mb-231, 10 µM
[5] = test system: MDA-MB-231; experiment: Induction of apoptosis in human MDA-MB-231 cells assessed as decrease in Bcl2 protein level at 10 uM after 48 hrs by Western blotting; type: functional, cell-based
How it was run: (§2)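 MDA-MB-231 cells were treated with vehicle or 10 µM compound for 48 h (and 72 h). Lysates were cleared and protein measured by BCA. Equal protein was run on 10% SDS–PAGE and transferred to PVDF, blocked in 5% milk overnight, and probed 2 h with anti-Bcl-2, Bax or PARP. HRP secondary was applied for 1 h, with ECL detection.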

[6] = test system: MDA-MB-231; experiment: Induction of apoptosis in human MDA-MB-231 cells assessed as decrease in caspase 7 protein level at 10 uM after 48 hrs by Western blotting; type: functional, cell-based
[7] = test system: MDA-MB-231; experiment: Induction of apoptosis in human MDA-MB-231 cells assessed as induction of PARP cleavage at 10 uM after 48 hrs by Western blotting; type: functional, cell-based; how it was run: as §2
[8] = test system: MCF7; experiment: Induction of apoptosis in human MCF7 cells assessed as viable cells at 10 uM after 24 hrs using annexinV-propidium iodide staining by flow cytometry (reference value: 70.32%); type: functional; conditions: MCF7, 24 h, read-out: Activity
[9] = test system: MCF7; experiment: Induction of apoptosis in human MCF7 cells assessed as late apoptotic cells at 10 uM after 24 hrs using annexinV-propidium iodide staining by flow cytometry (reference value: 13.35%); type: functional
[10] = test system: MCF7; experiment: Induction of apoptosis in human MCF7 cells assessed as necrotic cells at 10 uM after 24 hrs using annexinV-propidium iodide staining by flow cytometry (reference value: 12.09%); type: functional
[11] = test system: MDA-MB-231; experiment: Cell cycle arrest in human MDA-MB-231 cells assessed as accumulation at G2/M phase at 5 to 10 uM after 16 to 40 hrs using propidium iodide staining by flow cytometry; type: functional, cell-based
How it was run: (§3)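 Asynchronous cells were treated with 5 or 10 µM compound or DMSO for 24 h (also 16 and 40 h). They were trypsinized, washed in PBS and fixed/permeabilized in 70% ethanol. Staining was with RNase and propidium iodide for 30 min in the dark at room temperature, followed by flow cytometry. Phase percentages are given minus DMSO control; mean of triplicates.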

[12] = test system: MDA-MB-231; experiment: Induction of apoptosis in human MDA-MB-231 cells assessed as aberrant gross morphological changes at 10 uM after 48 hrs using propidium iodide staining by confocal microscopic analysis; type: functional, cell-based
[13] = test system: MDA-MB-231; experiment: Induction of apoptosis in human MDA-MB-231 cells assessed as decrease in cell number at 10 uM after 48 hrs using propidium iodide staining by confocal microscopic analysis; type: functional, cell-based
[14] = test system: MCF7; experiment: Ratio of IC50 for human CL 10.3 cells expressing p-glycoprotein to IC50 for human MCF7 cells; type: functional
How it was run: (§4)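 MCF-7 and its P-glycoprotein-overexpressing MDR subline CL 10.3 were grown in DMEM with 10% heat-inactivated FBS. Compounds in DMSO were serially diluted in medium and given to cells for 72 h. Read-out was WST-1 reduction (450 nm, 630 nm reference). IC50 interpolated from log concentration versus fraction surviving; mean (SEM) of triplicates. Ratio is CL 10.3 IC50 over MCF-7 IC50.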

[15] = test system: MCF7; experiment: Antiproliferative activity against human MCF7 cells expressing estrogen receptor after 72 hrs by WST-1 assay; type: functional, cell-based; conditions: MCF7, 72 h; how it was run: as §4
[16] = target: CDK9/cyclin T1 (Homo sapiens) (UniProt O60563+P50750); experiment: Inhibition of at human CDK9/cyclin T1 at 0.1 uM after 40 mins relative to control; type: protein-complex assay
How it was run: (§5)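 Radiometric screen at 100 nM compound against purified human CDK/cyclin (5–10 mU). Incubation 40 min at room temperature, stopped with phosphoric acid. Read by filtermat scintillation. Activity expressed as % of control, N = 2.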

[17] = target: Cyclin-dependent kinase 7/ cyclin H (Homo sapiens) (UniProt P51946+P50613); experiment: Inhibition of human CDK7/cyclinH/MAT1 at 0.1 uM after 40 mins relative to control; type: protein-complex assay; how it was run: as §5
[18] = target: CDK3/cyclin E (Homo sapiens) (UniProt P24864+O96020+Q00526); experiment: Inhibition of human CDK3/cyclin E at 0.1 uM after 40 mins relative to control; type: protein-complex assay; how it was run: as §5
Chain of CDK3/cyclin E (Homo sapiens) (O96020 whole entry, looked up): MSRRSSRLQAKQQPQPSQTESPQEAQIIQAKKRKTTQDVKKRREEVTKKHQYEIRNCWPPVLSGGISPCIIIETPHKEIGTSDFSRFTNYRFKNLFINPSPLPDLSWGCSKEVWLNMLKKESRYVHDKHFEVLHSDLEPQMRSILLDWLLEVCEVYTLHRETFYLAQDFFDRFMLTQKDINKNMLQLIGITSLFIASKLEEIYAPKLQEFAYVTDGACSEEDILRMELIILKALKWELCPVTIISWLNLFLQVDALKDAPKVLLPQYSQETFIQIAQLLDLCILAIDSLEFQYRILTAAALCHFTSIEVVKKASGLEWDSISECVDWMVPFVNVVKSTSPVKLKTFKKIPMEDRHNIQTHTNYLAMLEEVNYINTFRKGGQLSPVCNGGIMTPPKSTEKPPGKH
Chain of CDK3/cyclin E (Homo sapiens) (P24864 whole entry, looked up): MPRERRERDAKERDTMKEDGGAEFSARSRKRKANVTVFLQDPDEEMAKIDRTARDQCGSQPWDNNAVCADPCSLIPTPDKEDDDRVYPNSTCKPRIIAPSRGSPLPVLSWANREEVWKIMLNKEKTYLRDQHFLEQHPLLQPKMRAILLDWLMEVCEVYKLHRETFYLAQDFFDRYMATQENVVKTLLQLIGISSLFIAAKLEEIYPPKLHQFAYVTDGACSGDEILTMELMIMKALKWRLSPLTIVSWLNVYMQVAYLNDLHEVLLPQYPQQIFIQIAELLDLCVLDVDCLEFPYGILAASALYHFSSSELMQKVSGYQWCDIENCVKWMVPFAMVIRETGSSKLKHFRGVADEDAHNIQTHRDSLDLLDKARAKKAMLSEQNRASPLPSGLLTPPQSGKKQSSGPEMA
Chain of CDK3/cyclin E (Homo sapiens) (Q00526 whole entry, looked up): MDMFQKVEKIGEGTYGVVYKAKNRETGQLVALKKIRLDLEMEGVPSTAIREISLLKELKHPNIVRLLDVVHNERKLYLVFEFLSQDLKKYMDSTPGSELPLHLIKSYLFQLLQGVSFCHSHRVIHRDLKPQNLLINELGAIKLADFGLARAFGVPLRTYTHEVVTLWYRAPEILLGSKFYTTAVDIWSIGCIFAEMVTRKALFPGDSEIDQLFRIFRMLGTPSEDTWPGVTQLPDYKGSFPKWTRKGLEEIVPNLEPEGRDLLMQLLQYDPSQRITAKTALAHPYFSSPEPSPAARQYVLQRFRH

[19] = test system: MDA-MB-231; experiment: Cell cycle arrest in human MDA-MB-231 cells assessed as accumulation at sup G1 phase at 5 to 10 uM after 24 hrs using propidium iodide staining by flow cytometry; type: functional, cell-based; how it was run: as §3
[20] = test system: MCF7; experiment: Cell cycle arrest in human MCF7 cells assessed as accumulation at sub G1 phase at 5 to 10 uM after 24 hrs using propidium iodide staining by flow cytometry; type: functional, cell-based; how it was run: as §3
[21] = test system: MCF7; experiment: Cell cycle arrest in human MCF7 cells assessed as accumulation at G2/M phase at 5 to 10 uM after 16 to 40 hrs using propidium iodide staining by flow cytometry; type: functional, cell-based; how it was run: as §3
[22] = test system: MDA-MB-231; experiment: Cell cycle arrest in human MDA-MB-231 cells assessed as accumulation at G2/M phase treated at 5 uM for 24 hrs measured after drug washout following 48 hrs growth recovery using propidium iodide staining by flow cytometry; type: functional, cell-based
How it was run: (§6)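 Exponentially growing cells exposed 24 h, then held a further 48 h in compound-free medium. Cells trypsinized, pelleted, PBS-washed, permeabilized in 70% ethanol, stained 30 min in the dark at room temperature with PI plus RNase, and analysed by flow cytometry. Phase percentages given after subtracting untreated control. Mean of triplicate experiments.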

[23] = test system: MDA-MB-231; experiment: Cell cycle arrest in human MDA-MB-231 cells assessed as accumulation at G2/M phase treated at 10 uM for 24 hrs measured after drug washout following 48 hrs growth recovery using propidium iodide staining by flow cytometry; type: functional, cell-based; how it was run: as §6
[24] = test system: MCF7; experiment: Induction of apoptosis in human MCF7 cells assessed as aberrant gross morphological changes at 10 uM after 48 hrs using propidium iodide staining by confocal microscopic analysis; type: functional, cell-based
[25] = test system: MCF7; experiment: Induction of apoptosis in human MCF7 cells assessed as decrease in cell number at 10 uM after 48 hrs using propidium iodide staining by confocal microscopic analysis; type: functional, cell-based
[26] = target: Cyclin-dependent kinase 5/CDK5 activator 1 (Homo sapiens) (UniProt Q00535+Q15078); conditions: at 0.1 µM
Chain of Cyclin-dependent kinase 5/CDK5 activator 1 (Homo sapiens) (Q00535 whole entry): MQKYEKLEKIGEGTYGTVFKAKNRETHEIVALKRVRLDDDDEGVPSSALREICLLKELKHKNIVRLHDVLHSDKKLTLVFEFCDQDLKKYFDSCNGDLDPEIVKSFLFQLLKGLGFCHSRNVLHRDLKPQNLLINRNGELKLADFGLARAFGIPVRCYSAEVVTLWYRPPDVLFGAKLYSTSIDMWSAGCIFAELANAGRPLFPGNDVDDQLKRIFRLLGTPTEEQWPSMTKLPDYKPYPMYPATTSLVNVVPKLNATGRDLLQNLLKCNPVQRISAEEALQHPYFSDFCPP
Chain of Cyclin-dependent kinase 5/CDK5 activator 1 (Homo sapiens) (Q15078 99-307 partner limits assumed): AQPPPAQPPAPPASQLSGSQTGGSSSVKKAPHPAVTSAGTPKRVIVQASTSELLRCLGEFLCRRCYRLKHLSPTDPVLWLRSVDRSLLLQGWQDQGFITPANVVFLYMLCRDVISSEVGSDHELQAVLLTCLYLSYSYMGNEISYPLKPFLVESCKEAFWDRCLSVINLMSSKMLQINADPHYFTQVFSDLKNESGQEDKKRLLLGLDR

**Q.** What does the source list for CC(C)[C@H](CO)Nc1nc(Nc2ccc(C(=O)NCCNS(=O)(=O)c3cccc4c(N(C)C)cccc34)c(Cl)c2)c2ncn(C(C)C)c2n1?
**A.** inhibition [1]: tde; Activity [2]: Active; Activity [3]: Active; Activity [4]: Active; Activity [5]: Active; Activity [6]: Active; Activity [7]: Active; viability at 10 µM [8]: 48.9%; Activity [9]: 23.47%; Activity [10]: 17.15%; Activity [11]: Active; Activity [12]: Active; Activity [13]: Active; Ratio IC50 [14]: 9.8; pIC50 [15]: 5.35; inhibition [16]: 67%; inhibition [17]: 69%; inhibition [18]: 65%; Activity [19]: Active; Activity [20]: Active; Activity [21]: Active; Activity [22]: Active; Activity [23]: Active; Activity [24]: Active; Activity [25]: Active; inhibition [26]: 66%

Reference: ChEMBL document CHEMBL1765024, “Fluorescent cyclin-dependent kinase inhibitors block the proliferation of human breast cancer cells” (Bioorg Med Chem, 2011)
